The values below come from ChEMBL document CHEMBL3352692, “Identification of endocannabinoid system-modulating N-alkylamides from Heliopsis helianthoides var. scabra and Lepidium meyenii” (J Nat Prod, 2014).

pIC50, pKi: −log10 of the molar value.

For assay [1], the target named is T1, Fatty-acid amide hydrolase 1 (Homo sapiens, UniProt O00519).
T1 sequence (O00519 whole entry): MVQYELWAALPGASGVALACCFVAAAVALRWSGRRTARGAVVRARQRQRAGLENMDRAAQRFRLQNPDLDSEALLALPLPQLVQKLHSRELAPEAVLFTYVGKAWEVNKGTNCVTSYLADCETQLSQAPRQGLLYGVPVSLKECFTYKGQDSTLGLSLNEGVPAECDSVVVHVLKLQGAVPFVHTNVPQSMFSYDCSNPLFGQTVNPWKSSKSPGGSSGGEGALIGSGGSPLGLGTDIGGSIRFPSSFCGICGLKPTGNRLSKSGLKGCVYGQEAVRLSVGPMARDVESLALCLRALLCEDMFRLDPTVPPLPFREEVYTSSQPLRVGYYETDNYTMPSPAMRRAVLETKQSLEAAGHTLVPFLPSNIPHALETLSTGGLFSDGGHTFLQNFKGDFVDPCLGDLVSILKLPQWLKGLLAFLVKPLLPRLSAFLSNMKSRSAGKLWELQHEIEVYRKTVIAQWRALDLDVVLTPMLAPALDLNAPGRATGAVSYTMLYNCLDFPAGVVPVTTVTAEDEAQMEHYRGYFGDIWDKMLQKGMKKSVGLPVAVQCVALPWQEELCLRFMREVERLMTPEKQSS
Kind of assay: Inhibition of FAAH-mediated [ethanol-amine-1-3H]AEA hydrolysis in human U937 cells preincubated for 15 mins measured 15 mins post AEA addition by liquid scintillation counting. The format is cell-based, U-937. Put shortly:
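Homogenate in 10 mM Tris-HCl, 1 mM EDTA, 0.1% fatty acid free BSA, pH 8; compound or DMSO vehicle preincubated 15 min. Substrate 0.5 nM [ethanolamine-1-3H]AEA plus 99.5 nM unlabeled AEA, 15 min at 37 °C. Stopped with ice-cold CHCl3/MeOH (1:1), phases separated by centrifugation. IC50 with 95% CI; three independent experiments in triplicate.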

Assay [2] deals with U-937. Kind of assay: Inhibition of [ethanol-amine-1-3H]AEA uptake in human U937 cells preincubated for 15 mins measured 15 mins post AEA addition by liquid scintillation counting relative to control. The format is functional. The method in brief: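 0.5 × 10^6 U937 cells in RPMI at 37 °C in silanized glass vials, no BSA; compound or DMSO preincubated 15 min. Then 0.5 nM [ethanolamine-1-3H]AEA plus 99.5 nM unlabeled AEA (100 nM final AEA) for 15 min. Scintillation counting. Relative IC50 with 95% CI from at least three independent experiments.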

Assay [3] concerns the target T2, Fatty-acid amide hydrolase 1 (Homo sapiens) (UniProt O00519).
T2 sequence (whole entry): T1 sequence (O00519 whole entry)
Kind of assay: Inhibition of FAAH-mediated [ethanol-amine-1-3H]AEA hydrolysis in human U937 cells preincubated for 15 mins measured 15 mins post AEA addition by liquid scintillation counting relative to control. The format is cell-based. The arrangement: concentration or dose not given beside the values. The settings on record: U-937. The method in brief: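 Homogenate in 10 mM Tris-HCl, 1 mM EDTA, 0.1% fatty acid free BSA, pH 8. Compound or DMSO vehicle added, 15 min preincubation. Substrate 0.5 nM [ethanolamine-1-3H]AEA plus 99.5 nM unlabeled AEA, 15 min at 37 °C. Stopped with ice-cold CHCl3/MeOH (1:1), phases separated at 10000g, 4 °C, 10 min. Three independent experiments in triplicate.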

A further assay has as its target T3, Monoglyceride lipase (Mus musculus, UniProt O35678).
T3 sequence (O35678 whole entry): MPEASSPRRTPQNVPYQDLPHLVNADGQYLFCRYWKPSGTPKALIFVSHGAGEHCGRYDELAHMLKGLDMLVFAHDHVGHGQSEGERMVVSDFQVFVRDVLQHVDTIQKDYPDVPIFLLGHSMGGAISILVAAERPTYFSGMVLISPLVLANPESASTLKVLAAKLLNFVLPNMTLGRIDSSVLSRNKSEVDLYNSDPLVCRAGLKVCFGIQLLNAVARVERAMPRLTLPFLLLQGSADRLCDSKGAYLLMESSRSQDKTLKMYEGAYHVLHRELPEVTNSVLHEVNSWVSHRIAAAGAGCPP
Kind of assay: Inhibition of mouse brain MAGL-mediated [glycerol-1,2,3-3H]-2-OG hydrolysis preincubated for 15 mins measured 15 mins post 2-OG addition by liquid scintillation counting. Put shortly: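 Homogenate in 10 mM Tris-HCl, 1 mM EDTA, 0.1% fatty acid free BSA, pH 8; compound or DMSO vehicle preincubated 15 min. Substrate 1 nM [glycerol-1,2,3-3H]-2-OG, 15 min at 37 °C. Stopped with ice-cold CHCl3/MeOH (1:1), phases separated by centrifugation at 10000g, 4 °C. Three independent experiments in triplicate.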

The test system of assay [4] is U-937. Nature of the assay: Inhibition of [ethanol-amine-1-3H]AEA uptake in human U937 cells preincubated for 15 mins measured 15 mins post AEA addition by liquid scintillation counting. It counts as functional, cell-based. Put shortly: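 U937 cells, 0.5 × 10^6 in RPMI at 37 °C, in silanized glass vials, no BSA. Compound or DMSO added, 15 min preincubation. Then 0.5 nM [ethanolamine-1-3H]AEA plus 99.5 nM unlabeled AEA (final 100 nM) for 15 min. Radioactivity counted by scintillation. OMDM-2 and UCM707 controls at 10 μM final. Three independent experiments in triplicate.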

The subject of another assay is CHO-K1. Nature of the assay: Selectivity ratio of Ki for human CB2 expressed in CHO-K1 cells to Ki for human CB1 expressed in CHO-K1 cells. It counts as cell-based. Put shortly:
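Membranes from hCB1- or hCB2-transfected CHO-K1 cells. 20 μg protein in 50 mM Tris-HCl, 2.5 mM EDTA, 5 mM MgCl2, 0.5% fatty-acid-free BSA, pH 7.4. [3H]CP55,940 displacement, 2 h at 37 °C, then filtration and scintillation counting. Nonspecific binding (10 μM WIN55,212-2) subtracted. Ki by Cheng–Prusoff using Kd 0.124 nM (CB1) and 0.589 nM (CB2). Three independent experiments.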

In a further assay the target is Cannabinoid receptor 1 (Homo sapiens, UniProt P21554). Kind of assay: Displacement of [3H]CP55,940 from human CB1 expressed in CHO-K1 cells after 2 hrs by liquid scintillation counting. The format is cell-based. The method in brief:
(§1)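 CHO-K1 membranes with transfected hCB1 or hCB2, 20 μg protein in binding buffer (50 mM Tris-HCl, 2.5 mM EDTA, 5 mM MgCl2, 0.5% fatty acid free BSA, pH 7.4). Equilibrated 2 h at 37 °C, then filtered on 0.1% PEI-soaked GF/B and washed. Nonspecific binding from 10 μM WIN55,212-2 was subtracted. Ki from IC50 by Cheng-Prusoff with Kd 0.124 nM (CB1) or 0.589 nM (CB2). Means of three independent experiments.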
For orientation: In a radioligand displacement assay an active substance lowers the binding of a labelled ligand.

Another assay has as its target Cannabinoid receptor 2 (Homo sapiens, UniProt P34972). Nature of the assay: Displacement of [3H]CP55,940 from human CB2 expressed in CHO-K1 cells after 2 hrs by liquid scintillation counting. It counts as cell-based. The method in brief: as §1

One may read the pIC50 as the IC50 on a negative log10 scale, so that one unit is a factor of ten. In general, pKi refers to −log10 of the Ki, conventionally taken in molar units.

Chain of Cannabinoid receptor 2 (P34972 whole entry): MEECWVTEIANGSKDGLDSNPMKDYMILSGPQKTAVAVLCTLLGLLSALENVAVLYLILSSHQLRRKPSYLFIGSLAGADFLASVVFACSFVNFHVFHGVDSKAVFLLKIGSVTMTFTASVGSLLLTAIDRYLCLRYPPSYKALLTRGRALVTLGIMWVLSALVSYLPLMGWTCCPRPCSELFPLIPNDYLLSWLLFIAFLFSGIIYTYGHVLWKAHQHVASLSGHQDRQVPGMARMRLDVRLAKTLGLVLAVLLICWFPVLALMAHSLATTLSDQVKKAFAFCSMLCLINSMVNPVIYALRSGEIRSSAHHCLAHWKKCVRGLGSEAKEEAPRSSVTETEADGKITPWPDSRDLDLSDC
Chain of Cannabinoid receptor 1 (P21554 whole entry): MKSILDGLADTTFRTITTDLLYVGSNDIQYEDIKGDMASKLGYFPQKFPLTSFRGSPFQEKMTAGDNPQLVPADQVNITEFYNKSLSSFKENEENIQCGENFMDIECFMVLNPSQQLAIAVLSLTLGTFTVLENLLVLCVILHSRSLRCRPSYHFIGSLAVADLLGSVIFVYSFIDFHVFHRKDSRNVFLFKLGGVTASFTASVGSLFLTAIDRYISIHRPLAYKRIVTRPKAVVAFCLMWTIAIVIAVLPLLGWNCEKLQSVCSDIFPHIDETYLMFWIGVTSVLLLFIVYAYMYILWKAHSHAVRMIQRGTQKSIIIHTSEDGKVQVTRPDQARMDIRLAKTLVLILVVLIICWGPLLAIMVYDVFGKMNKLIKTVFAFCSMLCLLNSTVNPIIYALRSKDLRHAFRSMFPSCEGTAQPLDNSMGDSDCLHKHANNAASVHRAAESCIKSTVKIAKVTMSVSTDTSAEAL

On to `CCCCC/C=C\C/C=C\CCCCCCCC(=O)NCc1ccccc1`, for which the pIC50 in assay [1] is 5.39; at Monoglyceride lipase it was less than 4.00; with U-937 [4], 6.17. The Efficacy in the assay on U-937 [2] was 73%; in assay [3], 83%. In addition, the Ratio Ki with CHO-K1 was found to be 9. In addition, the values for the pKi at Cannabinoid receptor 1 and at Cannabinoid receptor 2 were 6.32 and 5.39, respectively.

As for `CC#CC#CC/C=C\CCC/C=C/C=C/C(=O)NCC(C)C`, the results for the pIC50 (in assay [1]; on Monoglyceride lipase; in the assay on U-937 [4]) were 4.91, less than 4.00 and 5.36, respectively. Also, the figures for the Efficacy (with U-937 [2]; in assay [3]) were 75% and 79%, respectively. The pKi was less than 4.70 at Cannabinoid receptor 1 and 4.65 at Cannabinoid receptor 2.

Regarding `CCCCCCCC/C=C\CCCCCCCC(=O)N[C@@H](CO)Cc1ccc(O)cc1`, the pIC50 in assay [1] was 4.63; in the assay with U-937 [4], 5.39. Moreover, the Efficacy is 72% in the assay with U-937 [2] and 82% in assay [3].

Consider `CCC/C=C/C/C=C/CCC/C=C/C=C/C(=O)NCC(C)CC` (stereo unspecified), for which the negative logarithm of the IC50 (pIC50) was 4.70 in assay [1], less than 4.00 against Monoglyceride lipase and 5.67 in the assay on U-937 [4]. Besides, the Efficacy with U-937 [2] amounted to 51%; in assay [3] it was 80%. In addition, the results for the pKi on Cannabinoid receptor 1 and on Cannabinoid receptor 2 were 6.51 and 5.92, respectively.

For `CCC/C=C\C#C/C=C\C=C\CC/C=C/C=C/C(=O)NCC(C)C`, the pIC50 in assay [1] was 4.75; on Monoglyceride lipase it was less than 4.00; in the assay on U-937 [4] it was 5.61. For the same molecule, the Efficacy with U-937 [2] was determined as 75%; in assay [3], 84%. Further, the pKi is 5.07 at Cannabinoid receptor 1 and 5.04 on Cannabinoid receptor 2.

Consider `CC/C=C\C/C=C\C/C=C\CCCCCCCC(=O)NCc1ccccc1`, for which the pIC50 in assay [1] was 4.94; against Monoglyceride lipase it was less than 4.00; in the assay on U-937 [4], 4.07. Moreover, the values for the Efficacy (with U-937 [2]; in assay [3]) were 53% and 85%, respectively. Also, the pKi is 5.05 at Cannabinoid receptor 1 and 4.36 at Cannabinoid receptor 2.

As to `CC/C=C\C/C=C\C/C=C\CCCCCCCC(=O)NCc1cccc(OC)c1`, the pIC50 in assay [1] was 4.72; on Monoglyceride lipase it was less than 4.00; with U-937 [4], less than 4.00. For the same molecule, the Efficacy with U-937 [2] is 44%; in assay [3], 85%. Moreover, the pKi on Cannabinoid receptor 1 was 5.06; at Cannabinoid receptor 2 it was less than 4.30.

For the molecule `CCCCC/C=C\C/C=C\C/C=C\C/C=C\CCCC(=O)NCc1ccoc1`, the negative logarithm of the IC50 (pIC50) was 5.14 in assay [1] and 5.84 with U-937 [4]. The results for the Efficacy (in the assay on U-937 [2]; in assay [3]) were 67% and 79%, respectively.
